Activity calls are given as the source filed them. The calls are words filed in the database; no cut-off is given here.
Columns and labels:
Acetylcholinesterase [1] = biological target: Acetylcholinesterase (Electrophorus electricus, UniProt O42275); assay: Inhibition of electric eel AChE using ATC as substrate preincubated for 5 mins followed by substrate addition measured after 2 mins by Ellman's assay
[2] = Antioxidant activity assessed as galvinoxyl radical scavenging activity at 2 uM after 19 hrs by UV spectrophotometric analysis; format: physicochemical
Procedure, shortened: (§1)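 Galvinoxyl radical at 2 µM in ethanol, with compounds in ethanol at 1, 2, 10, 50 or 100 µM. Mixture lines used an equimolar (1:1) blend with ferulic acid. A428 was recorded before addition and after 19 h once stable. Percent radical scavenged = (1 − Abst/Abs0) × 100.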

[3] = Antioxidant activity assessed as galvinoxyl radical scavenging activity at 10 uM after 19 hrs by UV spectrophotometric analysis; format: physicochemical; procedure, shortened: as §1
[4] = Antioxidant activity assessed as DPPH radical scavenging activity at 2 uM after 4 hrs by UV spectrophotometric analysis; format: physicochemical
Procedure, shortened: (§2)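 DPPH radical at 0.1 mM in ethanol. Test compounds were in ethanol at 1–100 µM (1, 2, 10, 50, 100). Mixture lines used an equimolar (1:1) blend with ferulic acid. Absorbance was read at 517 nm before addition (Abs0) and after 4 h once stable (Abst). Scavenging % = (1 − Abst/Abs0) × 100.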

Cholinesterase [5] = biological target: Cholinesterase (Equus caballus, UniProt P81908); assay: Inhibition of equine BChE using BTC as substrate preincubated for 5 mins followed by substrate addition measured after 2 mins by Ellman's assay
[6] = Antioxidant activity assessed as DPPH radical scavenging activity at 50 uM after 4 hrs by UV spectrophotometric analysis; format: physicochemical; procedure, shortened: as §2
[7] = Antioxidant activity assessed as DPPH radical scavenging activity at 1 uM after 4 hrs by UV spectrophotometric analysis; format: physicochemical; procedure, shortened: as §2
[8] = Antioxidant activity assessed as galvinoxyl radical scavenging activity at 100 uM after 19 hrs by UV spectrophotometric analysis; format: physicochemical; procedure, shortened: as §1
[9] = Antioxidant activity assessed as galvinoxyl radical scavenging activity at 1 uM after 19 hrs by UV spectrophotometric analysis; format: physicochemical; procedure, shortened: as §1
[10] = Antioxidant activity assessed as DPPH radical scavenging activity at 100 uM after 4 hrs by UV spectrophotometric analysis; format: physicochemical; procedure, shortened: as §2
[11] = Antioxidant activity assessed as galvinoxyl radical scavenging activity at 50 uM after 19 hrs by UV spectrophotometric analysis; format: physicochemical; procedure, shortened: as §1
[12] = Antioxidant activity assessed as DPPH radical scavenging activity at 10 uM after 4 hrs by UV spectrophotometric analysis; format: physicochemical; procedure, shortened: as §2
Cholinesterase [13] = biological target: Cholinesterase (Homo sapiens, UniProt P06276); assay: Inhibition of human BChE using BTC as substrate preincubated for 5 mins followed by substrate addition measured after 2 mins by Ellman's assay
Procedure, shortened: (§3)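 Ellman's method with DTNB chromogen, acetylthiocholine (AChE) or butyrylthiocholine (BChE) iodide substrate, in potassium phosphate buffer pH 8.0 (KOH-adjusted). Compounds were diluted from ethanol stocks, with a top final concentration of 10^-4 M. At least five concentrations (normally 10^-4–10^-9 M) were run, each in triplicate, read at 412 nm at 25 °C. IC50 values are from inhibition curves, as means of at least three determinations.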

Acetylcholinesterase [14] = biological target: Acetylcholinesterase (Homo sapiens, UniProt P22303); assay: Inhibition of human AChE using ATC as substrate preincubated for 5 mins followed by substrate addition measured after 2 mins by Ellman's assay; procedure, shortened: as §3
[15] = Antioxidant activity assessed as DPPH radical scavenging activity at 2 uM after 4 hrs by UV spectrophotometric analysis in presence of ferulic acid; format: physicochemical; procedure, shortened: as §2
[16] = Antioxidant activity assessed as galvinoxyl radical scavenging activity at 100 uM after 19 hrs in presence of ferulic acid by UV spectrophotometric analysis; format: physicochemical; procedure, shortened: as §1
[17] = Antioxidant activity assessed as galvinoxyl radical scavenging activity at 50 uM after 19 hrs in presence of ferulic acid by UV spectrophotometric analysis; format: physicochemical; procedure, shortened: as §1
[18] = Antioxidant activity assessed as DPPH radical scavenging activity at 50 uM after 4 hrs by UV spectrophotometric analysis in presence of ferulic acid; format: physicochemical; procedure, shortened: as §2
[19] = Antioxidant activity assessed as galvinoxyl radical scavenging activity at 1 uM after 19 hrs in presence of ferulic acid by UV spectrophotometric analysis; format: physicochemical; procedure, shortened: as §1
[20] = Antioxidant activity assessed as galvinoxyl radical scavenging activity at 2 uM after 19 hrs in presence of ferulic acid by UV spectrophotometric analysis; format: physicochemical; procedure, shortened: as §1
[21] = Antioxidant activity assessed as DPPH radical scavenging activity at 1 uM after 4 hrs by UV spectrophotometric analysis in presence of ferulic acid; format: physicochemical; procedure, shortened: as §2
[22] = Antioxidant activity assessed as galvinoxyl radical scavenging activity at 10 uM after 19 hrs in presence of ferulic acid by UV spectrophotometric analysis; format: physicochemical; procedure, shortened: as §1
[23] = Antioxidant activity assessed as DPPH radical scavenging activity at 10 uM after 4 hrs by UV spectrophotometric analysis in presence of ferulic acid; format: physicochemical; procedure, shortened: as §2
[24] = Antioxidant activity assessed as DPPH radical scavenging activity at 100 uM after 4 hrs by UV spectrophotometric analysis in presence of ferulic acid; format: physicochemical; procedure, shortened: as §2
PC-12 [25] = assay: Neuroprotective effect in rat PC12 cells assessed as alleviation of amyloid beta 42-induced toxicity at 1:1 compound to ferulic acid molar ratio after 24 hrs by MTT assay; format: functional, cell-based
Procedure, shortened: (§4)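 Aβ42 was dissolved in hexafluoroisopropanol, dried to a film, taken up in F-12 and held at 4 °C for 24 h. PC12 cells (2000/well, 24 h pre-culture) were co-treated with this Aβ42 and compound (0.1–50; DMSO <0.5%) for 24 h. The mixture line used a 1:1 blend with ferulic acid. MTT for 4 h, A540; % of control, three independent trials, mean ± SEM.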

PC-12 [26] = assay: Neuroprotective effect in rat PC12 cells assessed as alleviation of H2O2-induced toxicity at 1:1 compound to ferulic acid molar ratio after 24 hrs by MTT assay; format: functional, cell-based
Procedure, shortened: (§5)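 PC12 cells (F-12, 10% FBS, 37 °C, 5% CO₂; 2000 cells/well, 24 h pre-culture) were co-treated with compound (0.1, 1, 10, 50; DMSO <0.5%) and H₂O₂ for 24 h. The mixture line used a 1:1 molar blend with ferulic acid. MTT for 4 h, formazan dissolved in DMSO, A540, blank-subtracted. Viability is % of control; three independent trials, mean ± SEM.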

[27] = Cytotoxicity against rat PC12 cells at 0.1 to 50 uM incubated for 24 hrs by MTT assay; format: cell-based; conditions: pc-12, 24 h
Procedure, shortened: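 PC12 cells were grown in F-12 with 10% FBS and penicillin/streptomycin at 37 °C, 5% CO₂, seeded at 2000 cells/well and grown 24 h. Compounds were added from DMSO (final <0.5%) for 24 h. MTT (5 mg/mL) was added for 4 h, formazan dissolved in DMSO and A540 read after cell-free blank subtraction. Viability is % of control; three independent trials, mean ± SEM.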

PC-12 [28] = assay: Neuroprotective effect in rat PC12 cells assessed as alleviation of H2O2 -induced toxicity after 24 hrs by MTT assay; format: functional, cell-based; procedure, shortened: as §5
PC-12 [29] = assay: Neuroprotective effect in rat PC12 cells assessed as alleviation of amyloid beta42-induced toxicity after 24 hrs by MTT assay; format: functional, cell-based; procedure, shortened: as §4

Chain of Acetylcholinesterase (Homo sapiens, UniProt P22303) (P22303 whole entry): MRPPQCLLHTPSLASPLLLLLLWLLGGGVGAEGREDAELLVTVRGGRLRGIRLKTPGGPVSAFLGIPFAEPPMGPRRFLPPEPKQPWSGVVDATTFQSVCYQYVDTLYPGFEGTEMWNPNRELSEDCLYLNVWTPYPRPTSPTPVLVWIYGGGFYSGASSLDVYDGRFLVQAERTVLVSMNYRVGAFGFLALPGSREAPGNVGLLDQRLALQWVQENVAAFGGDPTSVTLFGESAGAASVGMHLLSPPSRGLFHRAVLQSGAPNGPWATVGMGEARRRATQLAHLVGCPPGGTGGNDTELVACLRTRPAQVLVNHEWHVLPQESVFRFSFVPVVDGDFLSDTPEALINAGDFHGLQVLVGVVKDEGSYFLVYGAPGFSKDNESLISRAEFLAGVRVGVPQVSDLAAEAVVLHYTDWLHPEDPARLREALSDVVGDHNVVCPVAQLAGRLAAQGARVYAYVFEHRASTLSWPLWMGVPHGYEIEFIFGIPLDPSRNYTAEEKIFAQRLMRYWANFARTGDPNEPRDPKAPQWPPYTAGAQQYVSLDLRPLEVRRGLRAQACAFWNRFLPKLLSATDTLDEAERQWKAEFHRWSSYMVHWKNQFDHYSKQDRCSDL
Chain of Acetylcholinesterase (Electrophorus electricus, UniProt O42275) (O42275 whole entry): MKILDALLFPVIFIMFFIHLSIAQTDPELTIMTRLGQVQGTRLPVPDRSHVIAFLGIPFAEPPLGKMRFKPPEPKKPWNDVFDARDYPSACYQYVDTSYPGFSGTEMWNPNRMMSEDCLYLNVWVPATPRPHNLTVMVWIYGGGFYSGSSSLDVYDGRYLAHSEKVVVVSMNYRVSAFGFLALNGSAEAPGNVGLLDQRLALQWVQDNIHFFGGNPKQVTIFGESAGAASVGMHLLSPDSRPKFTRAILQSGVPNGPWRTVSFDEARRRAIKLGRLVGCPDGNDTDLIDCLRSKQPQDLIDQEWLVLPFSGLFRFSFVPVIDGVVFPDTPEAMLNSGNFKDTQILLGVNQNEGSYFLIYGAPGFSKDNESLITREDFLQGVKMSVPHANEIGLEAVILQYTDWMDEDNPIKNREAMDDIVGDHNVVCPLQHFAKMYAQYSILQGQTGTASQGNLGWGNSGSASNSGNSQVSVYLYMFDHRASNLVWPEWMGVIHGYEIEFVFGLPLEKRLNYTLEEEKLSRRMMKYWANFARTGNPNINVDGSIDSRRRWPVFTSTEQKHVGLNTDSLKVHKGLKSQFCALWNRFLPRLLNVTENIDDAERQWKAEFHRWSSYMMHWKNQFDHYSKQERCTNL
Chain of Cholinesterase (Equus caballus, UniProt P81908) (P81908 whole entry): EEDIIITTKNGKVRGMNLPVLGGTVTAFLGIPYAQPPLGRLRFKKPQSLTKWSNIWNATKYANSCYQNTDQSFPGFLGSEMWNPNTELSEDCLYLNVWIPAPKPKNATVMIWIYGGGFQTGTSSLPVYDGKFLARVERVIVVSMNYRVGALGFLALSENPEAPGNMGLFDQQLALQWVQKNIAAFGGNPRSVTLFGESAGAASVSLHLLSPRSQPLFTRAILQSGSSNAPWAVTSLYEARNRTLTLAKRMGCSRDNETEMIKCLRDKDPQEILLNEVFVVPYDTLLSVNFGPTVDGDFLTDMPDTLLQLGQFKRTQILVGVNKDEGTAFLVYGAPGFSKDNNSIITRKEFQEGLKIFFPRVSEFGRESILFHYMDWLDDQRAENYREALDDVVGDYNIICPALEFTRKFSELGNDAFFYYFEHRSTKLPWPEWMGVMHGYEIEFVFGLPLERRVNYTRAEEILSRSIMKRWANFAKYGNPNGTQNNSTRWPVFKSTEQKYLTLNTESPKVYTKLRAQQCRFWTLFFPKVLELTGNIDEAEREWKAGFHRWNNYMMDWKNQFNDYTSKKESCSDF
Chain of Cholinesterase (Homo sapiens, UniProt P06276) (P06276 whole entry): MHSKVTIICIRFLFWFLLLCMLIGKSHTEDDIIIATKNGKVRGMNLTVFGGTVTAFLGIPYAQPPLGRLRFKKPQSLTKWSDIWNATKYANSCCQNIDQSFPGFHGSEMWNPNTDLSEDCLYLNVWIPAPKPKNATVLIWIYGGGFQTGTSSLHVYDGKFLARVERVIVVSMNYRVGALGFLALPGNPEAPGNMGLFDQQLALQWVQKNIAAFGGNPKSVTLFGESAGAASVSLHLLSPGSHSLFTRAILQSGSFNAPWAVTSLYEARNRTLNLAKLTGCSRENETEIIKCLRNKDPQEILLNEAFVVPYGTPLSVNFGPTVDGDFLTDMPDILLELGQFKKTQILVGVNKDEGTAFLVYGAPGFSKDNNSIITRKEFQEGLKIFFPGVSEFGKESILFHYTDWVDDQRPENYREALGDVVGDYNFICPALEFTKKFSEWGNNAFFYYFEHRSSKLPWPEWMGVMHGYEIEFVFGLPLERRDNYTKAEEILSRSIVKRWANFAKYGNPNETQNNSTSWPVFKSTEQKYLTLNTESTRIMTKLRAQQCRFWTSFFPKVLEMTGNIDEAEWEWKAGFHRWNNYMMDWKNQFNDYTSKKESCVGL

Row | SMILES | IC50 (Acetylcholinesterase [1]) [µM] | Activity [2] [%] | Activity [3] [%] | Activity [4] [%] | IC50 (Cholinesterase [5]) [µM] | Activity [6] [%] | Activity [7] [%] | Activity [8] [%] | Activity [9] [%] | Activity [10] [%] | Activity [11] [%] | Activity [12] [%] | other results
1 | COc1ccc2c(c1)[nH]c1cccc(CN(Cc3ccccc3)C(=O)/C=C/c3ccc(O)c(OC)c3)c12 | > 100 |  |  |  |  |  |  |  |  |  |  |  | 
2 | COc1cc(/C=C/C(=O)N(Cc2cccc3[nH]c4ccccc4c23)C2CCCC2)ccc1O | > 100 | 54.5 | 66.6 | 54.5 | 31.6 | 85.7 | 25.9 | 90.3 | 25.9 | 90.3 | 85.7 | 66.6 | 
3 | CC(C)NCc1cccc2[nH]c3ccccc3c12 | 21.6 |  |  |  | 8.9 |  |  |  |  |  |  |  | IC50 (Cholinesterase [13]): 8.1 µM; IC50 (Acetylcholinesterase [14]): 18 µM
4 | COc1cc(/C=C/C(=O)N(Cc2cccc3[nH]c4ccccc4c23)C2CCCCC2)ccc1O | > 100 | 12.4 | 23.1 | 52.4 | 22 | 72 | 30.3 | 87.2 | 3.3 | 89.2 | 42 | 63.1 | 
5 | COc1cc(/C=C/C(=O)N(Cc2ccccc2)Cc2cccc3[nH]c4ccccc4c23)ccc1O | > 100 |  |  |  |  |  |  |  |  |  |  |  | 
6 | COc1cc(/C=C/C(=O)N(Cc2cccc3[nH]c4ccccc4c23)C(C)C)ccc1O | 11.1 | 55.2 | 68 | 56.2 | 12.7 | 84.5 | 44.1 | 90.8 | 24.1 | 90.9 | 87.5 | 68.9 | IC50 (Cholinesterase [13]): 9 µM; IC50 (Acetylcholinesterase [14]): 22 µM
7 | CCNCc1cccc2[nH]c3cc(Cl)ccc3c12 | 2.1 |  |  |  | 1.9 |  |  |  |  |  |  |  | Activity [15]: 44.7%; Activity [16]: 83.2%; Activity [17]: 51.4%; IC50 (Cholinesterase [13]): 7.9 µM; Activity [18]: 71.4%; Activity [19]: 11%; Activity [20]: 14.7%; Activity [21]: 31.6%; IC50 (Acetylcholinesterase [14]): 5.1 µM; Activity [22]: 30.1%; Activity [23]: 60.1%; Activity [24]: 93.2%; Activity (PC-12 [25]): inactive; Activity (PC-12 [26]): Active
8 | COc1cc(/C=C/C(=O)O)ccc1O [FERULATE] |  | 15.8 | 33.7 | 44.4 |  | 72 | 30.3 | 79 | 6.6 | 92.2 | 52.2 | 63.1 | 
9 | COc1ccc2c(c1)[nH]c1cccc(CN(C(=O)/C=C/c3ccc(O)c(OC)c3)C(C)C)c12 | 58.2 | 8 | 23.4 | 55 | 13.9 | 72.9 | 45.1 | 87.2 | 1.1 | 98 | 51.7 | 68.2 | 
10 | COc1ccc2c(c1)[nH]c1cccc(CN(C(=O)/C=C/c3ccc(O)c(OC)c3)C3CCCC3)c12 | 88.2 | 24 | 37.4 | 54 | 25.9 | 86.8 | 34.8 | 87.4 | 14.8 | 90.4 | 66.8 | 67.4 | 
11 | CCN(Cc1cccc2[nH]c3ccccc3c12)C(=O)/C=C/c1ccc(O)c(OC)c1 | 18 | 40.1 | 55 | 40.1 | 13.8 | 82.8 | 24.7 | 86.3 | 24.7 | 86.3 | 82.8 | 55 | 
12 | COc1ccc2c(c1)[nH]c1cccc(CN(C(=O)/C=C/c3ccc(O)c(OC)c3)C3CCCCC3)c12 | > 100 | 40.9 | 50.9 | 47.9 | 20.5 | 82 | 38.6 | 88.6 | 25.6 | 88.6 | 72 | 50.9 | 
13 | CCN(Cc1cccc2[nH]c3cc(OC)ccc3c12)C(=O)/C=C/c1ccc(O)c(OC)c1 | 61.6 | 29.2 | 40.3 | 59.2 | 19.8 | 86.4 | 33.1 | 91.9 | 11.1 | 94.9 | 78.2 | 71.3 | 
14 | CCN(Cc1cccc2[nH]c3cc(Cl)ccc3c12)C(=O)/C=C/c1ccc(O)c(OC)c1 | 1.9 | 22.4 | 38.1 | 49.1 | 3.1 | 77.3 | 41.8 | 83.2 | 8.3 | 91.9 | 57 | 66 | Activity [27]: Non-toxic; IC50 (Cholinesterase [13]): 2.8 µM; Activity (PC-12 [28]): Dose-dependent effect; Activity (PC-12 [29]): Dose-dependent effect; IC50 (Acetylcholinesterase [14]): 6.9 µM

From ChEMBL document CHEMBL3751731, “Ferulic acid-carbazole hybrid compounds: Combination of cholinesterase inhibition, antioxidant and neuroprotection as multifunctional anti-Alzheimer agents” (Bioorg Med Chem, 2016)
